Data set [1] deals with plasma proteins. The data set is described as follows: Plasma protein binding by rapid equilibration dialysis. The data set is classed as in vitro ADME, rat. The essentials:
(§1)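 Rapid equilibrium dialysis used K2-EDTA plasma from male animals of each species. The test compound (5 µM) was incubated for 2 h at 37 °C, with propranolol (1 µM) as control. Samples were analysed by LC-MS/MS, with response taken as the analyte-to-internal-standard peak area ratio. Unbound fraction = receiver-side response / donor-side response.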

For data set [2], the system named is plasma proteins. The data set is described as above. The data set is classed as in vitro ADME, rabbit. The essentials:
as §1

The test system of data set [3] is plasma proteins. The description is as above. The data set is classed as in vitro ADME, mini-pig. The procedure, abridged:
as §1

In data set [4] the test system is plasma proteins. The description is as above. The data set is classed as in vitro ADME, dog. The essentials: as §1
The next data set can be described thus: Safety of AmyP53 in mice. The data set is classed as in vivo, mouse. The procedure, abridged:
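C57BL/6 mice. Preliminary safety run in 5 young (4-month-old) mice: intranasal test compound, then 10 min later stereotaxic SNpc injection of test compound, then daily intranasal dosing for 7 days. Full study used 7 per group: saline, human α-synuclein protofibrils (50 µM in 0.9% NaCl, pre-incubated 37 °C for 3 days), or protofibrils plus test compound (100 µM). Injections were bilateral into the SNpc, 2.5 µL, under isoflurane. The co-treated group then received daily intranasal dosing for 35 days.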

In data set [5] the test system is male and female Wistar rats. The data set is described as follows: Dose range finding, intranasal route. The data set is classed as in vivo, rat. The conditions noted are these: GLP, 0.2, 1 and 5 mg/kg BW every two days during five days.
Data set [6] concerns male and female Sprague Dawley rats. The experiment in a line: 28-Day repeated dose toxicity, intranasal. The data set is classed as in vivo, rat.
Data set [7] deals with male and female New Zealand White rabbits. The experiment in a line: 14-Day repeated tolerability/toxicity study, intranasal. The data set is classed as in vivo, rabbit. The following applies: male and female rabbits, 0.1, 1 and 5 mg/kg BW/day, 14 days. The essentials:
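GLP study run by a contract lab. Male and female New Zealand White rabbits were dosed intranasally with the test compound daily for 14 days at 0.1, 1.0 and 5.0 mg/kg body weight/day, followed by a 14-day recovery period, with toxicokinetics. Read-outs: local reaction, mortality, clinical signs, body weight, food consumption, clinical pathology, ophthalmoscopy, organ weight, haematology, coagulation, clinical chemistry and histopathology of a full tissue list.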

Data set [8] can be described thus: Plasma stability, rat plasma. The data set is classed as in vitro ADME. The procedure, abridged:
(§2)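 K2-EDTA plasma from male animals of each species was incubated with the test compound (1 µM) at 37 °C for 0–4 h, with propantheline bromide (1 µM) as control. Intact compound remaining was measured by LC-MS to give the half-life.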

The nature of data set [9]: Plasma stability, rabbit plasma. The data set is classed as in vitro ADME. The procedure, abridged:
as §2

Data set [10] can be described thus: Plasma stability, mini-pig plasma. The data set is classed as in vitro ADME. The essentials:
as §2

Data set [11] is described as follows: Plasma stability, dog plasma. The data set is classed as in vitro ADME. The essentials: as §2
The next data set concerns female Wistar rats. The conditions noted are these: initial studies; cited from earlier work.
For data set [12] the following is noted: cited from earlier work.
In the next data set the target is dog plasma proteins. The data set is described as follows: rapid equilibration dialysis.
Another data set concerns the target mini-pig plasma proteins. The experiment in a line: rapid equilibration dialysis.
The target in another data set is rabbit plasma proteins. The experiment in a line: rapid equilibration dialysis.
In a further data set the target is rat plasma proteins. The data set is described as follows: rapid equilibration dialysis.
[13] abbreviates: RED, K2-EDTA plasma from male animals, 2 h at 37 °C, AmyP53 5 µM, Propanolol 1 µM, LC-MS/MS.
Where [14] appears, read: 5 mice, intranasal, then SNpc injection of AmyP53, then 7 days daily intranasal.
[15] abbreviates: 35-day treatment, SNpc co-injection then daily intranasal, n = 7 per group.
Setting [16] is: rats, intranasal administration.
Setting [17] is: K2-EDTA plasma from male animals, 400 µL, 1 µM, 37 °C, 0–4 h, cold acetonitrile quench, LC-MS/MS.

The values below come from paper PMC11914484 (Scientific Reports, 2025).

Ends that are not written are not given here. A value given as a limit tells only on which side of the number the result lay.

For `CC(C)NCC(O)COc1cccc2ccccc12` (stereo not shown) [Propranolol, reference compound], the “bound to plasma protein %, rat plasma” value with plasma proteins [1] (setting [13]) is recorded as 89.8 ±0.1%. In addition, in the data set with plasma proteins [2] (setting [13]), the “bound to plasma protein %, rabbit plasma” value is listed as 74.8 ±1.1%. For the same molecule, the “bound to plasma protein %, mini-pig plasma” value in the data set with plasma proteins [3] (setting [13]) is recorded as 85.2 ±0.9%. Besides, the “bound to plasma protein %, dog plasma” value in the data set with plasma proteins [4] (setting [13]) was determined as 86.5 ±1.0%.

Take KEGVLYVGHHTK [AmyP53]: the “body mass, preliminary safety assessment” value in “Safety of AmyP53 in mice” (setting [14]) was “stable”. Besides, the “overall result of preliminary safety assessment” value in the data set “Safety of AmyP53 in mice” (setting [14]) is given as “safe”. In addition, in the data set “Safety of AmyP53 in mice” (setting [15]), the “effect on body weight of treated mice” value was “did not display any significant effect”. The “impact on overall behavior” value in the data set “Safety of AmyP53 in mice” (setting [15]) is given as “did not induce any negative impact”. Further, in data set [5], the “maximal intranasal dose without any signs of toxicity or dysfunction” value was “The maximal intranasal dose of AmyP53 without any signs of toxicity or dysfunction, is greater or equal to 5 mg/kg BW in both male and female Wistar rats”. Besides, the “intranasal no-observed adverse effect level (NOAEL)” value in data set [6] (male and female Sprague Dawley rats, GLP, every day for 28 days followed by 14 days of recovery) turned out to be 5 mg/kg BW/day. Besides, in data set [6] (male and female rats, 0.1, 1.0 and 5.0 mg/kg body weight/day, 28 days and 14 days of recovery), the “tolerability of repeated intranasal administration, 28 days” value is “well tolerated”. Besides, the “toxicity / tolerability of repeated intranasal administration in rabbits” value in [7] is “no systemic or local toxicity”. The half-life at 1 µM in data set [8] (male, rat, K2-EDTA plasma) is 13.1 h; in [9] (male, rabbit, K2-EDTA plasma) it was 10 h; in [10] (male, pig, K2-EDTA plasma), 6.07 h; in data set [11] (male, dog, K2-EDTA plasma), 1.38 h. Moreover, the fraction unbound at 2 h, 5 µM is 0.066 in the data set with plasma proteins [1] (male, rat, K2-EDTA plasma); 0.183 in the data set with plasma proteins [2] (male, rabbit, K2-EDTA plasma); 0.186 in the data set on plasma proteins [3] (male, pig, K2-EDTA plasma); 0.154 with plasma proteins [4] (male, dog, K2-EDTA plasma). Also, the “maximal tolerated dose, one-week intranasal administration” value with female Wistar rats is listed as more than 5 mg/kg body weight. In addition, the “maximal tolerated dose, one-week intravenous administration” value in the data set with female Wistar rats is more than 80 mg/kg. Moreover, in data set [12] (approximate statement in discussion), the “half-life of AmyP53 in the brain” value is “about 1 h”. Also, in data set [12] (setting [16]), the “Cmax in brain tissue” value is on record as 1766 ng/mL. In data set [12] (setting [16]), the “T1/2 in brain tissue” value is 1.02 h. For the same molecule, the “Tmax in brain tissue” value in data set [12] (setting [16]) is listed as 5 min.

In the case of `CC(C)[N+](C)(CCOC(=O)C1c2ccccc2Oc2ccccc21)C(C)C` [Propantheline, Propantheline bromide, reference compound], the “t1/2 in rat plasma” value in data set [8] (setting [17]) amounted to 3.78 h. In addition, the “t1/2 in rabbit plasma” value in [9] (setting [17]) amounted to 0.283 h. The “t1/2 in mini-pig plasma” value in [10] (setting [17]) was 2.98 h. For the same molecule, the “t1/2 in dog plasma” value in data set [11] (setting [17]) was found to be 1.73 h.

Regarding KEGVLYVGHHTK [AmyP53], the bound to plasma protein % with dog plasma proteins turned out to be 84.6%; in the data set with mini-pig plasma proteins, 81.4%; with rabbit plasma proteins it was 81.7%; with rat plasma proteins it was 93.4%.

For orientation: half-life means how long it takes for the measured level to halve. A high value points to slow decline. As a reminder, the fraction unbound is the share of the substance not bound to proteins or other matrix.
